HTR2A ag: mouse HTR2A agonism via beta-arrestin recruitment; activation, % at 7.6 µM; hit rate 0.66% among 360,000; P35363; CHO-K1 mHTR2A beta-arrestin complementation, luminescence; percent of 30 µM serotonin response;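 active = activation above a run cutoff, the mean activation of all tested compounds plus 3 SD, cut at about 14% in these data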
MC4R ag barr: human MC4R agonism via beta-arrestin; P32245; U2OS MC4R beta-arrestin complementation, luminescence; percent of melanotan II response, DMSO zero; activation, % at 8.9 µM; hit rate 0.98% among 360,000; AID 540308;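 active = activation above a per-plate cutoff, the mean activation of sample wells on that plate plus 3 SD, cut at about 8% in these data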
Target sequence (P32245 whole entry, looked up): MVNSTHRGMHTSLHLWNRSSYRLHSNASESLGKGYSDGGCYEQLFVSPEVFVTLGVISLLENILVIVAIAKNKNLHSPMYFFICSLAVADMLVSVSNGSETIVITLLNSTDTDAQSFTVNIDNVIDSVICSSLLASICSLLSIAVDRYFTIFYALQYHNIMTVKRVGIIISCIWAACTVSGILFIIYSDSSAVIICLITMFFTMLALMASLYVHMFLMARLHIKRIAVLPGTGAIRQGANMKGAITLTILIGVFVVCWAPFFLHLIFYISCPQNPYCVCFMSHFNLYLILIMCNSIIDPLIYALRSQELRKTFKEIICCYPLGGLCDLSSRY
NTR1 agonist: activates human neurotensin receptor 1 | NTR1-U2OS beta-arrestin-GFP spot imaging, agonist mode | AID 493036 | hit rate 0.17% among 330,000 | activation, % at 20 µM;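 active = activation at or above 40% of the spot to cytoplasm intensity ratio, with at least 20 cells analyzed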
Target sequence (P30989 whole entry, looked up): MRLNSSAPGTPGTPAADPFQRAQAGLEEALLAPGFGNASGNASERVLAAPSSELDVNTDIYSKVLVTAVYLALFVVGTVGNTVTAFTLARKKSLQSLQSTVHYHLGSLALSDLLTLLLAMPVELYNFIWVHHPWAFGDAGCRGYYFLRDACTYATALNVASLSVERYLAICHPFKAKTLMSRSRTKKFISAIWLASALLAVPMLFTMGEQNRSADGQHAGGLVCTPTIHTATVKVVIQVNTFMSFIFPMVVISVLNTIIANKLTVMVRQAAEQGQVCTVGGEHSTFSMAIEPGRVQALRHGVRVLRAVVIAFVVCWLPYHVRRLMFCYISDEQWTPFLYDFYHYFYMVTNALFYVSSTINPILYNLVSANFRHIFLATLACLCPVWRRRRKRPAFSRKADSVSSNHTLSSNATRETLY
MC4R antagonist: human MC4R antagonism in cAMP assay; P32245; MC4R-expressing cells, MTII-stimulated cAMP, LANCE TR-FRET; inhibition, % at 6.5 µM; hit rate 0.48% among 360,000; AID 540295;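 active = inhibition above its plate's cutoff, the mean of tested wells on that plate plus 3 SD, cut at about 29% in these data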
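material = U2OS cells stably expressing human melanocortin 4 receptor (MC4R) | also added = Melanotan II challenge | dosing = single nominal compound dose of 6.5 µM | detection = TR-FRET with Eu-cAMP and labeled anti-cAMP, 671 nm | replication = singlicate | timing = compound 30 min, challenge 1 h, detection 1 h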
PREPL inhibitor: human PREPL enzyme inhibition; inhibition, % at 5.96 µM; Q4J6C6; hit rate 0.68% among 320,000; recombinant PREPL, fluorescence polarization activity-based probe; in the data active = inhibition above about 43%
Hep lipid drop: modulators of hepatic lipid droplet formation | AML12 mouse hepatocytes, oleate lipid droplets, BODIPY imaging | inhibition, % at 6.5 µM | hit rate 0.4% among 240,000;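 active = lipid droplet intensity inhibited by at least 50%, with more than 500 cells counted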
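Test system: AML12 hepatocytes (mouse); reagent: oleate loading, 100 µM; dosing: one dose, 6.5 µM compound; incubation: overnight exposure; signal: fluorescence imaging, 20x objective, two fields per well; read-out basis: % inhibition of corrected integrated BODIPY droplet signal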
MC4R barr ag: human MC4R beta-arrestin agonism confirmation; shares compounds with MC4R ag barr; U2OS MC4R beta-arrestin recruitment, luminescence; scaled DMSO 0%, Melanotan II 100%; activation, % at 8.9 µM; hit rate 31% among 2,400; AID 602192;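 active = mean activation across replicates above the hit cutoff set in the earlier primary screen, cut at about 8% in these data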
MOR DOR agonist: activates mu-delta opioid heterodimer, MC4R agonist counter-screen. shares compounds with MC4R ag barr. U2OS PathHunter beta-arrestin, beta-gal luminescence; percent of deltorphin B response, DMSO zero. activation, % at 9.2 µM. hit rate 5.8% among 2,400;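 active = mean activation across replicates exceeds the hit threshold derived in the earlier primary screen, cut at about 18% in these data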
Each line names hits and unclear results; the compound was inactive in the other large screens (follow-up assays come after a bar, where shown). Only some compounds are listed: those with a hit (about 2.7% of all), similar ones and a draw of the others.

O=C(Nc1ccc(F)cc1)Nc1sccc1-c1nc2ccccc2s1	MC4R ag barr 25 | MC4R barr ag 10 | MOR DOR agonist inactive
C#CCOCCOCCOCCNc1nc(N2CCN(C(=O)CCCCCCCCCCNC(=O)[C@@H](CCC(=O)O)n3cc(CCCCCN)nn3)CC2)nc(N2CCN(C(=O)CCCCCCCCCCNC(=O)[C@H](CO)n3cc(CCCSC)nn3)CC2)n1	none (no result: Hep lipid drop)
COc1ccc(C(CCNCc2ccc(OC(C)C)cc2)c2ccccc2OC)cc1 (stereo unspecified)	MC4R ag barr 12.6 | MC4R barr ag 15.1 | MOR DOR agonist 25.4
COc1ccc(S(=O)(=O)NNC(=S)NCCc2ccccc2)c(OC)c1	none
O=S(=O)(Nc1ccc(S(=O)(=O)Nc2ccccc2)cc1)c1ccccc1	none (no result: Hep lipid drop)
O=C1N/C(=N\N=C\c2cccs2)SC1Cc1ccc(Cl)c(Cl)c1 (stereo unspecified)	MC4R ag barr 10.1 | MC4R barr ag inactive | MOR DOR agonist inactive
NC(=S)Nc1cccc(Cl)c1	none
COc1ccc(NC(=O)CC(c2ccc(F)cc2)c2ccc(OC(C)C)cc2)cc1 (stereo unspecified)	MC4R ag barr 15.4 | MC4R barr ag inactive | MOR DOR agonist inactive
COc1ccccc1NC(=O)Nc1cc(C(C)C)ccc1C	MC4R ag barr 19 (no result: PREPL inhibitor) | MC4R barr ag inactive | MOR DOR agonist inactive
O=C(Nc1ccc2c(c1)Cc1ccccc1-2)c1ccc(Br)o1	MC4R ag barr 10 | MC4R barr ag inactive | MOR DOR agonist inactive
CCCCCCCCCCCC1N=C(N)NC(CCCO)=C1C(=O)OC (stereo unspecified)	MC4R ag barr 12 (no result: NTR1 agonist, PREPL inhibitor, Hep lipid drop) | MC4R barr ag 26 | MOR DOR agonist inactive
COc1ccc(OCCOC(=O)CNS(=O)(=O)c2ccc(SC)c([N+](=O)[O-])c2)cc1	none (no result: Hep lipid drop)
CCOc1ccc(-c2cc(C(=O)Nc3cccc(C(F)(F)F)c3)[nH]n2)c(C)c1	MC4R ag barr 11 (no result: NTR1 agonist, PREPL inhibitor, Hep lipid drop) | MC4R barr ag inactive | MOR DOR agonist inactive
CCOC(=O)C1(C)CCCN1C(=O)c1c(F)cccc1F (stereo unspecified)	none (no result: NTR1 agonist, PREPL inhibitor, Hep lipid drop)
O=C1C[C@@H]2C(=O)N(c3ccccc3)C(=O)[C@@H]2[C@@H]2CN(S(=O)(=O)c3ccccc3)[C@@H](c3ccccc3)[C@H]12	none (no result: MC4R ag barr, NTR1 agonist, MC4R antagonist, PREPL inhibitor, Hep lipid drop)
CCOc1cc(OCC)cc(C(=O)N2CCC[C@@H]2C(=O)N2CCC[C@@H]2C(=O)NCc2ccccc2Cl)c1	none (no result: MC4R ag barr, NTR1 agonist, MC4R antagonist, PREPL inhibitor, Hep lipid drop)
CCN(CCCNC(=O)CN1C(=O)COc2ccccc21)c1ccccc1	none
N#C/C(=C\c1ccc(-c2nc3ccccc3s2)o1)C(N)=O	MC4R ag barr 20.9 | MC4R barr ag inactive | MOR DOR agonist inactive
O=C(c1ccc(NS(=O)(=O)c2ccc3c(c2)OCCO3)cc1)N1CCCCC1	none
CC(C)Cc1ccc(C(C)NC(=O)Cc2ccc(S(=O)(=O)N3CCOCC3)s2)cc1 (stereo unspecified)	none (no result: Hep lipid drop)
COc1ccc(S(=O)(=O)Nc2cccc3c2O[C@H](CN(C)CC2CCCCC2)[C@@H](C)CN([C@H](C)CO)C3=O)cc1	none (no result: Hep lipid drop)
CC1CC(Nc2ccccc2)c2ccccc2N1C(=O)c1ccco1 (stereo unspecified)	none
Cc1ccc(/C=N/NC(=O)CSc2nc3nc(C)cc(C)n3n2)cc1	none (no result: Hep lipid drop)
Oc1ccc(C(=S)N2CCN(c3cccc(Cl)c3)CC2)cc1	MC4R ag barr 9.8 | MC4R barr ag inactive | MOR DOR agonist inactive
CN(C)S(=O)(=O)c1cccc(NC(=O)CO/N=C(\N)c2ccccc2)c1	none (no result: Hep lipid drop)
CCOc1cc(/C=N\NC(=O)c2ccc(NC(=O)C(C)(C)C)cc2)ccc1OC(=O)c1cccc(C)c1	MC4R ag barr 18.3 (no result: Hep lipid drop) | MC4R barr ag inactive | MOR DOR agonist inactive
c1cc2ccc3ccc(-n4cnnn4)c4ccc(c1)c2c34	MC4R ag barr 31 | MC4R barr ag inactive | MOR DOR agonist inactive
C=CCn1c(SCc2nc3ccccc3nc2C)nnc1-c1ccoc1C	none (no result: Hep lipid drop)
CCC12C(=Nc3c(Cl)cccc31)C[C@@H]1CCN3C(=O)CCC[C@H]2[C@H]13 (stereo partly specified)	none (no result: NTR1 agonist, PREPL inhibitor, Hep lipid drop)
CCOc1ccc(NC(=O)c2cccs2)c([N+](=O)[O-])c1	MC4R ag barr 18.0 (no result: Hep lipid drop) | MC4R barr ag inactive | MOR DOR agonist inactive
O=C(Nc1cccc(C(F)(F)F)c1)C1Cc2c(-c3ccccc3Oc3ccccc3)ccnc2O1 (stereo unspecified)	none (no result: NTR1 agonist, PREPL inhibitor, Hep lipid drop)
Cc1ccc(N(C(=O)c2csnn2)C(C(=O)NC2CCCCC2)c2ccncc2)c(C)c1 (stereo unspecified)	none
N#Cc1ccc(-c2cccnc2)nc1SCc1ccc(Cl)cc1Cl	MC4R ag barr 18 (no result: Hep lipid drop) | MC4R barr ag inactive | MOR DOR agonist inactive
O=[N+]([O-])c1ccc(S(=O)(=O)N2CCN=C2SCc2ccc(F)cc2)cc1	MC4R ag barr 10.9 | MC4R barr ag inactive | MOR DOR agonist inactive
Cc1ccc(S(=O)(=O)N(C)C[C@H]2Oc3ncc(-c4ccccc4)cc3C(=O)N([C@@H](C)CO)C[C@@H]2C)cc1	none (no result: NTR1 agonist, PREPL inhibitor, Hep lipid drop)
CC1=C(C(=O)N2CCCCCC2)CC(CC(=O)NCCN2CCOCC2)C(=O)N1Cc1ccccc1 (stereo unspecified)	none (no result: MC4R ag barr, NTR1 agonist, MC4R antagonist, PREPL inhibitor, Hep lipid drop)
O=C(NC(=S)Nc1ccccn1)c1ccc([N+](=O)[O-])cc1	none
COc1ccc(C(=O)Nc2cnc3ccccn3c2=O)cc1	none
CCOC(=O)C1CCN(C(=O)c2ccccc2CCc2ccccc2)CC1	none
O=C1c2cccc(O)c2C(=O)c2c(O)cccc21	none (no result: HTR2A ag, MC4R ag barr, MC4R antagonist)
COc1ccc(-c2cnc3c(NC(C)=O)cc(-c4cc(F)ccc4OC)cn23)cc1OC	MC4R ag barr 19 (no result: NTR1 agonist, PREPL inhibitor, Hep lipid drop) | MC4R barr ag 27 | MOR DOR agonist inactive
O=C(Nc1ccc(Br)c(C(F)(F)F)c1)c1ccccc1	none
O=C(OCc1ccccc1)/C(=C/c1cccc2ccccc12)NC(=O)c1ccccc1	MC4R ag barr 14 | MC4R barr ag inactive | MOR DOR agonist inactive
Oc1ccc(CN2CCN(Cc3ccccc3)CC2)c2cccnc12	none (no result: Hep lipid drop)
O=C(NC(=S)Nc1cccc(NC(=O)c2ccccc2Cl)c1)c1cccs1	MC4R ag barr 14 | MC4R barr ag inactive | MOR DOR agonist inactive
O=C(Cn1nc(C(=O)O)c2ccccc2c1=O)Nc1cc(Cl)cc(Cl)c1	MC4R ag barr 12.1 | MC4R barr ag inactive | MOR DOR agonist inactive

Assay outcomes deposited in PubChem BioAssay by several laboratories.
